Values belong to the compound of their own block, whether it stands above or below them. The source made the active and inactive calls. The rule behind the calls is not given here.
What was measured:
[1] = Cytotoxicity against human CEM-GFP cells assessed as reduction in cell viability after 48 hrs by MTT assay; format: cell-based
Outline: (§1)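 Cells were seeded at 25,000/well in complete medium with compound at different concentrations, with untreated and DMSO controls, and incubated 48 h. MTT (5 mg/mL stock) was added for 4 h at 37 °C in the dark. Formazan was dissolved in isopropanol and A570 read. CC50 and highest non-cytotoxic concentration were derived from this assay.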

[2] = test system: Human immunodeficiency virus 1; test: Antiviral activity against HIV-1 NL4-3 infected in human CEM-GFP cells assessed as suppression of viral replication by measuring reduction in p24 level measured at 72 hrs post-infection by ELISA; format: functional, organism-based; settings: Human immunodeficiency virus 1, NL4-3, CEM-GFP
Outline: (§2)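 Cells were incubated with 0.5 MOI virus in the presence of polybrene at 37 °C for 4 h with intermittent mixing, then washed and plated in complete RPMI-1640. Compound added at different concentrations, with untreated and DMSO controls. PBMC were PHA-activated. Supernatant p24 measured by capture ELISA (A450) at 72 h. % inhibition calculated relative to untreated cells.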

[3] = Therapeutic index, ratio of CC50 for human CEM-GFP cells to IC50 for antiviral activity against HIV-1 NL4-3 infected in human CEM-GFP cells; format: toxicity, cell-based; settings: read-out: Ratio CC50/IC50
Outline: (§3)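 IC50 was determined from p24 ELISA 72 h after 0.5 MOI HIV-1 NL4-3 infection with compound at different concentrations. Therapeutic index = CC50/IC50.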

[4] = Cytotoxicity against human TZM-bl cells assessed as maximum non-cytotoxic concentration after 48 hrs by MTT assay; format: cell-based; settings: read-out: MNCC; outline: as §1
[5] = test system: Human immunodeficiency virus 1; test: Antiviral activity against HIV-1 NL4-3 infected in human TZM-bl cells assessed as reduction in viral replication at 1000 nM measured at 48 hrs post-infection by steady-glo reporter gene assay relative to control; format: functional; settings: Human immunodeficiency virus 1, NL4-3, TZM-bl
Outline: (§4)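 TZM-bl cells (0.15×10^6/well) were infected with 0.5 MOI HIV-1 NL4-3 12 h after seeding and treated at the highest non-cytotoxic concentration, which was set by MTT assay. At 48 h post-infection, cells were lysed and mixed 1:1 with Steady-Glo substrate, and luminescence was read.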

[6] = Cytotoxicity against human Jurkat J6 cells assessed as reduction in cell viability after 48 hrs by MTT assay; format: cell-based; outline: as §1
[7] = Cytotoxicity against human U937 cells assessed as reduction in cell viability after 48 hrs by MTT assay; format: cell-based, U-937; outline: as §1
[8] = Cytotoxicity against human PBMC assessed as reduction in cell viability after 48 hrs by MTT assay; format: cell-based; outline: as §1
[9] = test system: Human immunodeficiency virus 1; test: Antiviral activity against HIV-1 NL4-3 infected in human Jurkat J6 cells assessed as suppression of viral replication by measuring reduction in p24 level measured at 72 hrs post-infection by ELISA; format: functional, organism-based; settings: Human immunodeficiency virus 1, Jurkat; outline: as §2
[10] = test system: Human immunodeficiency virus 1; test: Antiviral activity against HIV-1 NL4-3 infected in human U937 cells assessed as suppression of viral replication by measuring reduction in p24 level measured at 72 hrs post-infection by ELISA; format: functional, organism-based; settings: Human immunodeficiency virus 1, U-937, 72 h; outline: as §2
[11] = test system: Human immunodeficiency virus 1; test: Antiviral activity against HIV-1 NL4-3 infected in human PBMC assessed as suppression of viral replication by measuring reduction in p24 level measured at 72 hrs post-infection by ELISA; format: functional, organism-based; settings: Human immunodeficiency virus 1, 72 h; outline: as §2
[12] = Therapeutic index, ratio of CC50 for human Jurkat J6 cells to IC50 for antiviral activity against HIV-1 NL4-3 infected in human Jurkat J6 cells; format: toxicity, cell-based; settings: read-out: Ratio CC50/IC50; outline: as §3
[13] = Therapeutic index, ratio of CC50 for human U937 cells to IC50 for antiviral activity against HIV-1 NL4-3 infected in human U937 cells; format: toxicity, cell-based; settings: read-out: Ratio CC50/IC50; outline: as §3
[14] = Therapeutic index, ratio of CC50 for human PBMC to IC50 for antiviral activity against HIV-1 NL4-3 infected in human PBMC; format: toxicity; settings: read-out: Ratio CC50/IC50; outline: as §3
HIV-1 M:B [15] = test: Antiviral activity against X4 tropic HIV-1 subtype-B 3B infected in human CEM-GFP cells assessed as suppression of viral replication by measuring reduction in p24 level measured at 72 hrs post-infection by ELISA; format: functional, cell-based; outline: as §2
[16] = test system: Human immunodeficiency virus 1; test: Antiviral activity against R5X4 tropic HIV-1 subtype-B 89.6 infected in human CEM-GFP cells assessed as suppression of viral replication by measuring reduction in p24 level measured at 72 hrs post-infection by ELISA; format: functional, organism-based; settings: M:B_89.6; outline: as §2
HIV-1 M:B [17] = test: Antiviral activity against R5 tropic HIV-1 subtype-B ADA infected in human CEM-GFP cells assessed as suppression of viral replication by measuring reduction in p24 level measured at 72 hrs post-infection by ELISA; format: functional, cell-based; outline: as §2
[18] = test system: Human immunodeficiency virus 1; test: Antiviral activity against HIV-1 subtype C isolate indeiC infected in human CEM-GFP cells assessed as suppression of viral replication by measuring reduction in p24 level measured at 72 hrs post-infection by ELISA; format: functional, organism-based; outline: as §2
HIV-1 M:B [19] = test: Antiviral activity against X4 tropic HIV-1 subtype-B 3B infected in human PBMC assessed as suppression of viral replication by measuring reduction in p24 level measured at 72 hrs post-infection by ELISA; format: functional; outline: as §2
[20] = test system: Human immunodeficiency virus 1; test: Antiviral activity against R5X4 tropic HIV-1 subtype-B 89.6 infected in human PBMC assessed as suppression of viral replication by measuring reduction in p24 level measured at 72 hrs post-infection by ELISA; format: functional, organism-based; settings: M:B_89.6; outline: as §2
HIV-1 M:B [21] = test: Antiviral activity against R5 tropic HIV-1 subtype-B ADA infected in human PBMC assessed as suppression of viral replication by measuring reduction in p24 level measured at 72 hrs post-infection by ELISA; format: functional; outline: as §2
[22] = test system: Human immunodeficiency virus 1; test: Antiviral activity against HIV-1 subtype C isolate indeiC infected in human PBMC cells assessed as suppression of viral replication by measuring reduction in p24 level measured at 72 hrs post-infection by ELISA; format: functional, organism-based; outline: as §2
[23] = test system: Human immunodeficiency virus 1; test: Antiviral activity against 0.01 to 0 1 MOI HIV-1 NL4-3 infected in human CEM-GFP cells assessed as suppression of viral replication by measuring reduction in p24 level at 1 uM measured at 72 hrs post-infection by ELISA; format: functional, organism-based
Outline: (§5)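 Cells infected with HIV-1 NL4-3 at MOI 0.01, 0.1 or 1 in the presence of polybrene at 37 °C for 4 h. Cells then washed in serum-free RPMI-1640 and plated in complete RPMI-1640 with compound at its highest non-cytotoxic concentration. Untreated and DMSO controls. Supernatant p24 measured by antigen-capture ELISA (A450) at 72 h post-infection. % inhibition = (untreated − treated p24)/untreated p24 × 100.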

[24] = test system: Human immunodeficiency virus 1; test: Antiviral activity against 0.01 to 0 1 MOI HIV-1 NL4-3 infected in human PBMC assessed as suppression of viral replication by measuring reduction in p24 level at 1 uM measured at 72 hrs post-infection by ELISA; format: functional, organism-based; outline: as §5
[25] = biological target: Human immunodeficiency virus type 1 reverse transcriptase (Human immunodeficiency virus 1) (UniProt Q72547); test: Inhibition of HIV-1 reverse transcriptase RNA-dependent DNA polymerase activity assessed as reduction in biotin-dUTP incorporation at 1 uM using poly(A)/oligo (dT)15 as template/primer by ELISA
Outline: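 RNA-dependent DNA polymerase activity of HIV-1 RT was tested with a colorimetric reverse transcriptase kit. Nevirapine served as positive control, with untreated and DMSO vehicle wells. Compound was tested at its highest non-cytotoxic concentration. n = 3.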

[26] = biological target: Protease (Human immunodeficiency virus 1) (UniProt Q9YQ12); test: Inhibition of HIV-1 protease at 1 uM using synthetic peptide as substrate after 15 mins by fluorimetric based assay
Protease (Human immunodeficiency virus 1), sequence (Q9YQ12 as listed by the source): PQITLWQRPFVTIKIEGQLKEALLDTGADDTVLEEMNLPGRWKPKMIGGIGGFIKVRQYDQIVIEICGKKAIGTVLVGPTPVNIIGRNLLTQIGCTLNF
Outline: (§6)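 Cell-free fluorometric protease kit. HIV-1 protease was diluted in reaction buffer and loaded at 10 nmol/well with or without compound. Indinavir served as positive control, with untreated and DMSO controls. Fluorescence (Ex/Em 330/450 nm) was read 15 min after addition. n = 3.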

[27] = test system: Human immunodeficiency virus 1; test: Antiviral activity against HIV-1 NL4-3 infected in CEM-GFP cells assessed as reduction in HSP90 expression measured at 72 hrs post-infection by immunoblotting analysis; format: functional, organism-based
Outline: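 CEM-GFP cells were infected with 0.5 MOI HIV-1 NL4-3 with or without compound, with DMSO as vehicle control. At 72 h post-infection, HSP90 protein was measured by immunoblotting and quantified by densitometry.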

[28] = biological target: Heat shock protein HSP90 (Homo sapiens) (UniProt P07900+P08238); test: Inhibition of HSP90 (unknown origin) expressed in HEK-293T cells assessed as reduction in Tat-mediated transactivation at 1 uM measured at 48 hrs post-transfection by LTR-driven luciferase reporter gene assay; format: cell-based
Outline: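 HEK-293T cells were co-transfected with p-LTR-Luc and Tat using PEI in the presence or absence of compound. At 48 h post-transfection, cells were harvested and luminescence and fluorescence were measured.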

[29] = Ratio of therapeutic index for compound to therapeutic index of AZT
[30] = Ratio of therapeutic index for compound to therapeutic index of AUY922
[31] = test system: Human immunodeficiency virus 1; test: Antiviral activity against HIV1 NL4-3 infected in human TZM-bl cells assessed as reduction in viral replication at 100 nM measured at 48 hrs post-infection by steady-glo reporter gene assay relative to control; format: functional; settings: Human immunodeficiency virus 1, NL4-3, TZM-bl; outline: as §4
[32] = biological target: Protease (Human immunodeficiency virus 1) (UniProt Q9YQ12); test: Inhibition of HIV-1 protease at 500 nM using synthetic peptide as substrate after 15 mins by fluorimetric based assay; outline: as §6

IC50 [2]: 0.0127 µM
SMILES: Cc1cn([C@H]2C[C@H](N=[N+]=[N-])[C@@H](CO)O2)c(=O)[nH]c1=O [ZIDOVUDINE]
CC50 at 48 h [1]: 13.9 µM | selectivity ratio [3]: 1090

IC50 [2]: 0.0395 µM | IC50 [9]: 0.0527 µM | IC50 [10]: 0.053 µM | IC50 [11]: 0.0562 µM | inhibition [25]: inactive | inhibition [26]: inactive | inhibition [28]: Active
SMILES: CC(C)NC(=O)Cc1cc(-c2ccccc2)on1
MNTC at 48 h [4]: 1000 nM | inhibition at 1 µM [5]: 85% | CC50 at 48 h [1]: 65.6 µM | CC50 at 48 h [6]: 60.3 µM | CC50 at 48 h [7]: 56.6 µM | CC50 at 48 h [8]: 67.9 µM | selectivity ratio [12]: 1140 | selectivity ratio [13]: 1070 | selectivity ratio [14]: 1210 | inhibition (HIV-1 M:B [15]): Active | inhibition [16]: Active | inhibition (HIV-1 M:B [17]): Active | inhibition [18]: Active | inhibition (HIV-1 M:B [19]): Active | inhibition [20]: Active | inhibition (HIV-1 M:B [21]): Active | inhibition [22]: Active | inhibition [23]: Active | inhibition [24]: Active | Activity [27]: Active | selectivity ratio [3]: 1660 | Ratio [29]: 1.5 | Ratio [30]: 3.5

SMILES: Cc1cccc(NC(=O)Cc2cc(-c3ccccc3)on2)c1
MNTC at 48 h [4]: 100 nM | inhibition at 0.1 µM [31]: 33.3%

IC50 [2]: 0.0663 µM
SMILES: CCNC(=O)c1noc(-c2cc(C(C)C)c(O)cc2O)c1-c1ccc(CN2CCOCC2)cc1 [LUMINESPIB]
MNTC at 48 h [4]: 1000 nM | inhibition at 1 µM [5]: 88.3% | CC50 at 48 h [1]: 31.1 µM | selectivity ratio [3]: 470

SMILES: Cc1ccc(NC(=O)Cc2cc(-c3cccs3)on2)cc1
MNTC at 48 h [4]: 100 nM | inhibition at 0.1 µM [31]: 56.9%

inhibition [32]: Active
SMILES: CC(C)(C)NC(=O)[C@@H]1CN(Cc2cccnc2)CCN1C[C@@H](O)C[C@@H](Cc1ccccc1)C(=O)N[C@H]1c2ccccc2C[C@H]1O

SMILES: O=C(Cc1cc(-c2ccccc2)on1)Nc1ccc(O)cc1
MNTC at 48 h [4]: 1000 nM | inhibition at 1 µM [5]: 13.4%

SMILES: O=C(Cc1cc(-c2ccco2)on1)Nc1ccc(O)cc1
MNTC at 48 h [4]: 1000 nM | inhibition at 1 µM [5]: 53.1%

SMILES: CCCNC(=O)Cc1cc(-c2ccccc2)on1
MNTC at 48 h [4]: 100 nM | inhibition at 0.1 µM [31]: 60.9%

IC50 [2]: 0.288 µM
SMILES: O=C(Cc1cc(-c2ccccc2)on1)Nc1ccccc1
MNTC at 48 h [4]: 1000 nM | inhibition at 1 µM [5]: 89.1% | CC50 at 48 h [1]: 23 µM | selectivity ratio [3]: 79.8
